Bioassay records: PubChem, several laboratories
Beta cell apopt = blocks beta cell apoptosis; INS-1E cytokine-induced death, ATP luminescence, 48 h; percent of positive-control rescue, neutral wells zero; AID 435005; 300,000 compounds, 0.8% hits; protection from apoptosis, % (test concentration not listed);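 active = Every replicate reaches about 75%, or at least half do and their mean reaches it too, limit read from the data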;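 note: 0% = cytokine-treated negative control wells and 100% = positive control rescue; higher means more ATP so stronger rescue from cytokine killing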
Efflux pump inh = blocks antifungal efflux pumps in multiplex yeast assay; AID 485275; S. cerevisiae Candida pump triplex, Nile Red efflux; inhibition, % at 10 µM; 330,000 compounds, 0.44% hits;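 active = plate passing quality check with inhibition over a set limit, or well fluorescence over plate mean plus 4 SD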;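 note: Nile Red retained in pooled yeast measured as flow cytometry median fluorescence; 0% = buffer negative control and 100% = Enniatin B positive control; higher means more Nile Red kept so more efflux inhibition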
T cruzi inh = blocks replication of Trypanosoma cruzi | T. cruzi beta-gal in NIH3T3, luminescence, 90 h | inhibition, % (test concentration not listed) | 300,000 compounds, 1.4% hits | AID 1885;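 active = mean inhibition across valid replicates above about 55%, limit read from the data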;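 note: signal also drops with host cell toxicity which is not excluded here; 0% = plate median of DMSO wells and 100% = zero luminescence signal; higher percent means less beta-gal luminescence so fewer parasites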
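Test system: β-gal T. cruzi (Tulahuen C4) inside NIH/3T3 cells / Quantity: 5,000 cells/well / Measured by: luminescence from GalScreen with 0.05% NP40, read after 60 min / Medium: DMEM plus 2% FBS / Measure: parasite load inhibition, % / Reagent: Tulahuen C4 trypomastigotes, 5000/well / Schedule: co-culture of at least 90 h after 3 h attachment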
WT yeast gro inh = growth inhibition of WT yeast, mitochondrial fusion screen. 190,000 compounds, 2.1% hits. AID 1362. mitochondrial fusion phenotypic screen, WT strain. inhibition, % at 10 µM; in the data active = inhibition above about 58%; tested in S. cerevisiae
SUMO Mot1 rescue = SUMOylation pathway inhibition by Mot1-301 growth rescue; 320,000 compounds, 1% hits; S. cerevisiae Mot1-301 growth rescue, ATP luminescence, 38.5C; percent above DMSO median, 100 means doubled; growth rescue, % at 18.8 µM;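 active = every valid replicate shows activation above 250% relative to neutral control wells; inactive = the rest, any valid replicate at or below 250%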;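 note: OY570 slx delta 5 strain wells were the positive control but not used for scaling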
CSC inhib = cancer stem cell inhibition; 300,000 compounds, 1.1% hits; inhibition, % at 7.5 µM; cancer stem cell-like cells viability, luminescence; in the data active = inhibition above about 75%; tested in HMLE shEcad cells
An asterisk follows results filed as active; · = not tested or not shown. This is a sample that favours compounds with a hit; in the whole collection about 4.8% have one here.

SMILES	Beta cell apopt	Efflux pump inh	T cruzi inh	WT yeast gro inh	SUMO Mot1 rescue	CSC inhib
O=c1c2ccc([N+](=O)[O-])cc2ncn1CCOc1ccccc1	3.6	0.2	65.9*	10.2	·	12.9
CC(C)c1ccc(N(CC(=O)NCC2CCCO2)C(=O)Cn2nnc(-c3cccs3)n2)cc1 (stereo unspecified)	-6.0	0.1	-5.4	-0.5	26.2	-4.0
O=C(NCC(=O)N1CCN(c2ccccc2)CC1)c1cccs1	-1.0	0.2	-4.0	·	0.9	-2.7
Cn1c(=NC(=O)COc2ccccc2)sc2ccccc21	0.6	0.2	9.3	-17.4	-12.1	-1.6
C1CN(CC23CC4CC(CC(C4)C2)C3)CCO1	-0.1	0.0	-7.1	2.1	344.0*	-1.4
COC(=O)C1=C(C)N(Cc2ccccc2)C(=NCc2cccc(Cl)c2)N[C@H]1c1cccc(F)c1	98.2*	0.4	·	·	14.1	134.2*
COc1ccccc1N1CCN(C(CNS(=O)(=O)c2cc(F)ccc2F)c2cccnc2)CC1 (stereo unspecified)	0.8	0.6	64.7*	-6.2	44.8	8.9
CC(C)CN1C(=O)C(=O)N(CC(=O)N2CCN(c3ccccc3)CC2)C1=O	-6.3	0.0	18.5	·	-5.3	2.1
O=C1C=C(c2ccc(C(=O)O)cc2)C[C@@H](c2ccc3c(c2)OCO3)C1	-1.4	0.0	·	·	-12.8	9.1
CC(=O)Nc1cccc(NC(=O)CSc2nnnn2Cc2ccccc2)c1	-1.4	-0.1	2.4	74.9*	-22.0	-7.9
O=C1c2ccccc2-c2n[nH]c(=O)c3ccc(N4CCCCC4)c1c23	0.5	0.1	-13.1	62.8*	-15.1	-6.1
O=C(NCCS(=O)(=O)N1CCCCC1)c1ccccc1	-4.0	-0.1	-12.0	·	-16.9	-11.4
O=C(NC1CCS(=O)(=O)C1)c1ccc(Br)o1 (stereo unspecified)	0.2	-0.2	-7.1	·	2.1	·
CCCc1cc(=O)n2[nH]cc(-c3ccc(Cl)cc3)c2n1	79.9*	-0.1	-61.6	·	132.2	94.9*
CC(=O)Nc1ccc(S(=O)(=O)NNc2ccc([N+](=O)[O-])cc2)cc1	·	0.0	2.2	·	296.1*	-4.3
CC1=NNC(=O)/C1=C\c1cn(-c2ccccc2)nc1-c1ccc(F)cc1	·	·	26.5	89.5*	·	·
O=C(N/N=C/c1cc2c(cc1Cl)OCO2)c1cccc(Br)c1	0.5	0.1	9.0	·	29.8	-5.2
C/C(=N\Nc1nc(C)cc(-c2ccccc2)n1)c1ccc(O)cc1	82.9*	-0.1	-2.5	·	8.7	-8.3
CC(=O)OCC(=O)[C@H]1CC[C@H]2[C@@H]3CCC4=CC(=O)CC[C@]4(C)[C@H]3CC[C@]12C	9.8	0.1	19.0	4.7	10.2	-2.0
Cc1nn(Cc2ccc(Cl)cc2)c(C)c1NC(=O)c1cc(-c2ccc3c(c2)OCO3)on1	25.5	0.2	56.5*	-8.2	-0.1	83.3*
Cc1ccccc1NC(=O)c1c(C)cc(=O)oc1C	-0.7	-0.1	-4.4	·	-0.6	-5.1
CC1(C)C2CCC1(C)C(OC(=O)CC(=O)O)C2 (stereo unspecified)	2.0	0.3	11.5	63.7*	182.0	62.0
FC(F)(F)c1ccc(N2CCN(c3ncnc4c3nnn4Cc3ccccc3Cl)CC2)cc1	8.1	0.1	50.6	7.0	-9.5	11.7
O=C(NC(Cc1ccccc1)C(=O)O)NC12CC3CC(CC(C3)C1)C2 (stereo unspecified)	·	0.1	2.2	·	-6.6	-6.3
CCCCCNC1=CC(=O)CC(c2ccccc2)C1 (stereo unspecified)	3.2	0.0	4.8	41.4	-8.4	13.2
Cc1cc2nc(/C(C#N)=C\c3ccc(-c4ccccc4C(=O)O)o3)[nH]c2cc1C	0.0	0.2	-4.9	·	263.3	-3.8
Cc1ccc(C)c(OCCCCN2CCNCC2)c1C	2.4	-0.1	13.4	·	-10.3	128.9*
N#Cc1c(NC(=O)c2ccccc2Cl)n(Cc2ccccc2)c2nc3ccccc3nc12	106.1*	-0.5	·	-0.6	-10.3	112.1*
